Test results reported in ChEMBL document CHEMBL4842326, “Design, synthesis and biological evaluation of 3, 4-disubstituted-imidazolidine-2, 5-dione derivatives as HDAC6 selective inhibitors” (Eur J Med Chem, 2021).

How the values were obtained:
Histone deacetylase 8 = target: T1, Histone deacetylase 8 (Homo sapiens, UniProt Q9BY41); assay: Inhibition of HDAC8 (unknown origin) using Ac-LeuGlyLys(tfa)-AMC as substrate preincubated for 10 mins followed by substrate addition and further incubated for incubated for 1 hrs by fluorescence microtiter plate reader assay
T1 sequence (Q9BY41 whole entry): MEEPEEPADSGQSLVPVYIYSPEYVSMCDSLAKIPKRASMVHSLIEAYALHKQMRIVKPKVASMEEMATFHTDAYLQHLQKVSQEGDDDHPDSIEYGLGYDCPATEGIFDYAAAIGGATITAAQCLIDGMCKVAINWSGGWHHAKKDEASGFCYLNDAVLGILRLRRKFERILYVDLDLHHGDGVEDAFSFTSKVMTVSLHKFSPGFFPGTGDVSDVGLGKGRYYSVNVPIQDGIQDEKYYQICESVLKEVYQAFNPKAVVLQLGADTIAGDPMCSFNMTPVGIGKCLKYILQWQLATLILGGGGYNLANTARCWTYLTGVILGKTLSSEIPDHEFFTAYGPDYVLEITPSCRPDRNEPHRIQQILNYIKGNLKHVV

NCI-H929 = assay: Antiproliferative activity against human NCI-H929 cells assessed as inhibition of cell proliferation after 48 hrs by MTT assay; format: functional, cell-based; details: NCI-H929, 48 h
How it was run: (§1)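 Leukemia/myeloma lines grown in RPMI1640 with 10% FBS at 37 °C, 5% CO2; seeded at 3500–4000 cells/well, cultured overnight, then exposed to serial dilutions for 48 h.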

[1] = Cytotoxicity against human GEC1 cells assessed as decrease in cell viability after 48 hrs by MTT assay; format: cell-based; details: GEC1, 48 h
How it was run: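 Normal cells: HUVECs in RPMI1640 with 10% FBS plus 0.1% heparin, GEC-1 in RPMI1640 with 10% FBS. Seeded 8 h, then treated with serial dilutions for 48 h; 0.5% MTT for 4 h, supernatant removed, DMSO added, absorbance read at 570 nm.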

HL-60 [2] = assay: Induction of mitochondrial membrane potential depolarization in human HL-60 cells at 3 uM by fluorescence assay; format: functional, cell-based; details: time hrs <=24, TDE = time-dependent effect
How it was run: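 HL-60 cells (1 × 10^6) seeded overnight, exposed to compound or vehicle (0.2% DMSO) for the indicated times, then loaded with TMRE (100 nM) 30 min at 37 °C; washed three times in PBS, fluorescence read at Ex 540/Em 579 nm.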

HL-60 [3] = assay: Antiproliferative activity against human HL-60 cells assessed as inhibition of cell proliferation after 48 hrs by MTT assay; format: functional, cell-based; details: HL-60, 48 h; how it was run: as §1
Homo sapiens = organism: Homo sapiens; assay: Selectivity ratio of IC50 for HDAC8 (unknown origin) to IC50 for HDAC6 (unknown origin)
HL-60 [4] = assay: Induction of apoptosis in human HL-60 cells assessed as late apoptotic cells at 3 uM after 48 hrs by Annexin V-FITC/propidium iodide staining based flow cytometric analysis (reference value: 1.45%); format: functional
How it was run: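 HL-60 cells (1 × 10^6/well) exposed 48 h to compound dilutions, collected, PBS-washed, resuspended in Annexin V-FITC binding buffer, stained with propidium iodide and Annexin V-FITC for 15 min, then analysed by flow cytometry.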

HL-60 [5] = assay: Induction of apoptosis in human HL-60 cells assessed as early apoptotic cells at 3 uM after 48 hrs by Annexin V-FITC/propidium iodide staining based flow cytometric analysis (reference value: […]%); format: functional
KG-1 = assay: Antiproliferative activity against human KG-1 cells assessed as inhibition of cell proliferation after 48 hrs by MTT assay; format: functional, cell-based; details: KG-1, 48 h; how it was run: as §1
[6] = target: T2, Protein deacetylase HDAC6 (Homo sapiens) (UniProt Q9UBN7); assay: Potency index, ratio of tubastatin-A IC50 to test compound IC50 for HDAC6 (unknown origin) using Ac-LeuGlyLy-s(Ac)-AMC as substrate preincubated for 10 mins followed by substrate addition and further incubated for 2 hrs by fluorescence microtiter plate reader assay
T2 sequence (whole entry): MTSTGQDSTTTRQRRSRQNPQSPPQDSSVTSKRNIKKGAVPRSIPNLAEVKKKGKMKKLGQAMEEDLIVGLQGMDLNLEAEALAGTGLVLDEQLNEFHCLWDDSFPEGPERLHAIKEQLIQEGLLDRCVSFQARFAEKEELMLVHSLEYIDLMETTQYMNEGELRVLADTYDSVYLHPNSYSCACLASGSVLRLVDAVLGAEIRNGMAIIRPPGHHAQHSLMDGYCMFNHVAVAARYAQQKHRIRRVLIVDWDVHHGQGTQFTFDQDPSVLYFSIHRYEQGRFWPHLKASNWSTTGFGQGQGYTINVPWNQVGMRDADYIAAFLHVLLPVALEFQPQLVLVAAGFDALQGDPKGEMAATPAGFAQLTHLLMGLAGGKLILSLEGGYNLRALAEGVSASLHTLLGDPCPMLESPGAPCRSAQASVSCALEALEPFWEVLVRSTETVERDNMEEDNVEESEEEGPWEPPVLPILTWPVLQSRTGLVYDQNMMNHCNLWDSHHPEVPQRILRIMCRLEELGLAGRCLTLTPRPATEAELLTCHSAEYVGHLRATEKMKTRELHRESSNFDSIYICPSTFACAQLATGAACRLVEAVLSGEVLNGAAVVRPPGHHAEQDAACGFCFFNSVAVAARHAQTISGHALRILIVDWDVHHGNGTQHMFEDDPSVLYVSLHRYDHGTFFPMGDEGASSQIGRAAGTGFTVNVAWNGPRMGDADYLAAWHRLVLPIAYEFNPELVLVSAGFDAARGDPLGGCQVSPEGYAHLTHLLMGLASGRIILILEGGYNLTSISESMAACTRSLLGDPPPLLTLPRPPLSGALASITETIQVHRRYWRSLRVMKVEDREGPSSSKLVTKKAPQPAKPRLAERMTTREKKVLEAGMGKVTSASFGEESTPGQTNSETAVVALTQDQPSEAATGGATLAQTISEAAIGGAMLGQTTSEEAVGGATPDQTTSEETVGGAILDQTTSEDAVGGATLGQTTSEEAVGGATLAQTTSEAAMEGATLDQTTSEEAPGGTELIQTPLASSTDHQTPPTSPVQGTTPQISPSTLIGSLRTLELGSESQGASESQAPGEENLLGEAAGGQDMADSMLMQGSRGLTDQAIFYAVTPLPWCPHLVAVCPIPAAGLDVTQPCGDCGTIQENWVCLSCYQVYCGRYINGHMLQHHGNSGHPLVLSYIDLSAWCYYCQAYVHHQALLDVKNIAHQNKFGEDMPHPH

O=C(NO)c1ccc(CN2C(=O)C(Cc3ccccc3)N(Cc3cccnc3)C2=O)cc1 (racemic)
IC50 (Histone deacetylase 8): 3.44 µM
IC50 (NCI-H929): 7.61 µM
IC50 [1]: 68.2 µM
Activity (HL-60 [2]): Tde
IC50 (HL-60 [3]): 3.23 µM
Ratio IC50 (Homo sapiens): 1640
Activity (HL-60 [4]): 10%
Activity (HL-60 [5]): 10.5%
IC50 (KG-1): 7.04 µM
Ratio IC50 [6]: 12
